Active and inactive are the calls of the source. No cut-off for these calls is given here.
What was measured:
[1] = target: T1, Mitogen-activated protein kinase 9 (Homo sapiens, UniProt P45984); assay: Inhibition of human JNK2alpha2 at 100 uM after 40 mins by [gamma-33ATP] radiometric assay relative to control
Target sequence in this assay (P45984 whole entry, looked up): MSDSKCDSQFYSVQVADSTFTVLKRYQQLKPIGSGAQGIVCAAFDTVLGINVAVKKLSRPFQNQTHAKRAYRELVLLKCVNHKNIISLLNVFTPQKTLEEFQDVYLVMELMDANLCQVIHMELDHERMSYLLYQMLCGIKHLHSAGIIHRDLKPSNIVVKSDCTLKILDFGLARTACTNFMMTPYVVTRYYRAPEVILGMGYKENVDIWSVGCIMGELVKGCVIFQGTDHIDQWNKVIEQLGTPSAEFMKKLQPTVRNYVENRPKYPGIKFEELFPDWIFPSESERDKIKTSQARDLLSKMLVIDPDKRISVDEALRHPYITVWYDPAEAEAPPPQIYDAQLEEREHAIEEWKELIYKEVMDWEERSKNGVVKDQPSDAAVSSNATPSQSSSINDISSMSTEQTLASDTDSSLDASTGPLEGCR

[2] = system: Epidermal growth factor receptor (Homo sapiens), P00533 [L858R]; assay: Inhibition of human EGFR L858R at 10 uM using poly[Glu:Tyr] (4:1) as substrate measured after 40 mins in presence of [gamma-33P]ATP by radiometric assay
Outline: (§1)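 Human EGFR L858R incubated in 8 mM MOPS pH 7.0, 0.2 mM EDTA, 10 mM MnCl2, 0.1 mg/mL poly(Glu,Tyr) 4:1, 10 mM Mg acetate, [γ-33P]-ATP (approx. 500 cpm/pmol); MgATP start, 40 min room temperature, 3% phosphoric acid stop, Filtermat A spotting, washes in 75 mM phosphoric acid and methanol, scintillation readout; % of uninhibited activity.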

[3] = target: T2, Mitogen-activated protein kinase 8 (Homo sapiens, UniProt P45983); assay: Inhibition of human JNK1alpha1 after 40 mins by [gamma-33ATP] radiometric assay relative to control
T2 sequence (P45983 whole entry): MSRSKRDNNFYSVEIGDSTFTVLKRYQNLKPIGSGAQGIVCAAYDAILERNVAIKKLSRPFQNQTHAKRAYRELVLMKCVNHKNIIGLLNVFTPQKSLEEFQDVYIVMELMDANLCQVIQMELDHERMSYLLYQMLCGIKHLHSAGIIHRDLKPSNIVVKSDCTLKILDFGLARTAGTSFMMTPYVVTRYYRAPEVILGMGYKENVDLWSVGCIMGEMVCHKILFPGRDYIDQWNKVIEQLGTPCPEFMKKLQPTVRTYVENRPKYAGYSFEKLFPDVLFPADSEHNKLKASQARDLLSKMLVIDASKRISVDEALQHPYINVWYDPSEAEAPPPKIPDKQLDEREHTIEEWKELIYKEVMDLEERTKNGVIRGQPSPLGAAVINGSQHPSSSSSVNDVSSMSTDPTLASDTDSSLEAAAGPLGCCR

[4] = target: T2, Mitogen-activated protein kinase 8; assay: Inhibition of human JNK1alpha1 at 100 uM after 40 mins by [gamma-33ATP] radiometric assay relative to control
[5] = target: T3, Mitogen-activated protein kinase 10 (Homo sapiens, UniProt P53779); assay: Inhibition of human JNK3 at 10 uM after 40 mins by [gamma-33ATP] radiometric assay relative to control
T3 sequence (P53779 whole entry, the tested form may be a part): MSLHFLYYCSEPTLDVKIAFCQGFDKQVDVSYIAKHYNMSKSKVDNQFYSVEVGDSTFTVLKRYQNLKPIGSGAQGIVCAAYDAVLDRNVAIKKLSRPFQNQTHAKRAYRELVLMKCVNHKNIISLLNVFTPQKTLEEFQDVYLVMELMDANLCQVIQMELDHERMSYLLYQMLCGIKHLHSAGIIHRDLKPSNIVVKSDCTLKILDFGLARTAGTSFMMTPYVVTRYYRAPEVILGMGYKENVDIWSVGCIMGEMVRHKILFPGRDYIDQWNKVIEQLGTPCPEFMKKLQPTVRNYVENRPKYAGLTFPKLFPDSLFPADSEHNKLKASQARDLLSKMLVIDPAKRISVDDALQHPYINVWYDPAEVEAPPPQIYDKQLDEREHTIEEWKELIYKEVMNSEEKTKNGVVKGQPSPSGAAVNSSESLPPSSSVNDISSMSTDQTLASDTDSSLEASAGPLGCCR

[6] = target: T4, Epithelial discoidin domain-containing receptor 1 (Homo sapiens, UniProt Q08345); assay: Inhibition of human DDR1 using KKKSPGEYVNIEFG as substrate after 40 mins by [gamma-33P]-ATP assay
T4 sequence (Q08345 whole entry, the tested form may be a part): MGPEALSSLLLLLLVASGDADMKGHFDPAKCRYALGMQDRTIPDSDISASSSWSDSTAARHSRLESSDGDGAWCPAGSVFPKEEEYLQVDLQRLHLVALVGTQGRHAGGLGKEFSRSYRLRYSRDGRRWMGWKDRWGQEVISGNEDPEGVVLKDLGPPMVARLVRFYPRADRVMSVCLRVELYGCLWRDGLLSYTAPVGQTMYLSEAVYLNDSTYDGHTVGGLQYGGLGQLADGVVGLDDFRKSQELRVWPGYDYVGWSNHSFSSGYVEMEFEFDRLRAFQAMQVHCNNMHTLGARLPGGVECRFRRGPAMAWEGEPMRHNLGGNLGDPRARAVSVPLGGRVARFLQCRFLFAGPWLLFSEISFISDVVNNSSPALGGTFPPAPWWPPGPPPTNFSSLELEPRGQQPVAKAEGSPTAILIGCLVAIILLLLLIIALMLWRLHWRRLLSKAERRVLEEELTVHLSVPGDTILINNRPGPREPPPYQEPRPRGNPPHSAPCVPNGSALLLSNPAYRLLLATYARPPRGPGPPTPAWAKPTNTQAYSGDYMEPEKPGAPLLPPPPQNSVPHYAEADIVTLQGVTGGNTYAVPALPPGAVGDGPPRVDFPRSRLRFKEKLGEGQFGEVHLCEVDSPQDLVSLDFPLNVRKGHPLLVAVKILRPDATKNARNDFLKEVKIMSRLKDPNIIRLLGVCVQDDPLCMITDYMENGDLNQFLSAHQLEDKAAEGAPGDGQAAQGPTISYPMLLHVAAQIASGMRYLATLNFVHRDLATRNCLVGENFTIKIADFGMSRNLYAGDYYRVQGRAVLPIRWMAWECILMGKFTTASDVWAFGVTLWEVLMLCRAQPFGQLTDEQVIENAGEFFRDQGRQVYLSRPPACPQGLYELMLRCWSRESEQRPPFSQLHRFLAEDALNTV
Outline: (§2)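 Human DDR1 in 8 mM MOPS pH 7.0, 0.2 mM EDTA, 250 μM peptide substrate, 10 mM Mg acetate, [γ-33P]-ATP (approx. 500 cpm/pmol); started with MgATP, 40 min room temperature, stopped with 3% phosphoric acid, spotted on P30 filtermat, washed in 75 mM phosphoric acid and methanol, scintillation counted. Activity as % of no-inhibitor control.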

[7] = target: Epidermal growth factor receptor (Homo sapiens, UniProt P00533, L858R/T790M); assay: Inhibition of human EGFR L858R/T790M mutant GGMEDIYFEFMGGKKK as substrate measured after 40 mins in presence of [gamma-33P]ATP by radiometric assay
Outline: (§3)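 EGFR T790M/L858R (human) in 8 mM MOPS pH 7.0, 0.2 mM EDTA, 250 μM peptide substrate, 10 mM Mg acetate, [γ-33P]-ATP (approx. 500 cpm/pmol); initiated with MgATP, 40 min room temperature, terminated with 3% phosphoric acid, P30 filtermat, 75 mM phosphoric acid and methanol washes, scintillation counting.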

[8] = target: T2, Mitogen-activated protein kinase 8; assay: Inhibition of human JNK1alpha1 at 10 uM after 40 mins by [gamma-33ATP] radiometric assay relative to control
[9] = target: T3, Mitogen-activated protein kinase 10; assay: Inhibition of human JNK3 after 40 mins by [gamma-33ATP] radiometric assay relative to control
[10] = target: T1, Mitogen-activated protein kinase 9; assay: Inhibition of human JNK2alpha2 after 40 mins by [gamma-33ATP] radiometric assay relative to control
Target sequence in this assay (P45984 whole entry): as the sequence (P45984 whole entry, looked up) above

[11] = target: T2, Mitogen-activated protein kinase 8; assay: Inhibition of human JNK1alpha1 at 30 uM after 40 mins by [gamma-33ATP] radiometric assay relative to control
[12] = target: T1, Mitogen-activated protein kinase 9; assay: Inhibition of human JNK2alpha2 at 30 uM after 40 mins by [gamma-33ATP] radiometric assay relative to control
Target sequence in this assay (P45984 whole entry, looked up): as above

[13] = target: Epidermal growth factor receptor (Homo sapiens, UniProt P00533, L858R); assay: Inhibition of human EGFR L858R using poly[Glu:Tyr] (4:1) as substrate measured after 40 mins in presence of [gamma-33P]ATP by radiometric assay; outline: as §1
Epidermal growth factor receptor (Homo sapiens, UniProt P00533, L858R), sequence (P00533 25-1210 L858R limits assumed): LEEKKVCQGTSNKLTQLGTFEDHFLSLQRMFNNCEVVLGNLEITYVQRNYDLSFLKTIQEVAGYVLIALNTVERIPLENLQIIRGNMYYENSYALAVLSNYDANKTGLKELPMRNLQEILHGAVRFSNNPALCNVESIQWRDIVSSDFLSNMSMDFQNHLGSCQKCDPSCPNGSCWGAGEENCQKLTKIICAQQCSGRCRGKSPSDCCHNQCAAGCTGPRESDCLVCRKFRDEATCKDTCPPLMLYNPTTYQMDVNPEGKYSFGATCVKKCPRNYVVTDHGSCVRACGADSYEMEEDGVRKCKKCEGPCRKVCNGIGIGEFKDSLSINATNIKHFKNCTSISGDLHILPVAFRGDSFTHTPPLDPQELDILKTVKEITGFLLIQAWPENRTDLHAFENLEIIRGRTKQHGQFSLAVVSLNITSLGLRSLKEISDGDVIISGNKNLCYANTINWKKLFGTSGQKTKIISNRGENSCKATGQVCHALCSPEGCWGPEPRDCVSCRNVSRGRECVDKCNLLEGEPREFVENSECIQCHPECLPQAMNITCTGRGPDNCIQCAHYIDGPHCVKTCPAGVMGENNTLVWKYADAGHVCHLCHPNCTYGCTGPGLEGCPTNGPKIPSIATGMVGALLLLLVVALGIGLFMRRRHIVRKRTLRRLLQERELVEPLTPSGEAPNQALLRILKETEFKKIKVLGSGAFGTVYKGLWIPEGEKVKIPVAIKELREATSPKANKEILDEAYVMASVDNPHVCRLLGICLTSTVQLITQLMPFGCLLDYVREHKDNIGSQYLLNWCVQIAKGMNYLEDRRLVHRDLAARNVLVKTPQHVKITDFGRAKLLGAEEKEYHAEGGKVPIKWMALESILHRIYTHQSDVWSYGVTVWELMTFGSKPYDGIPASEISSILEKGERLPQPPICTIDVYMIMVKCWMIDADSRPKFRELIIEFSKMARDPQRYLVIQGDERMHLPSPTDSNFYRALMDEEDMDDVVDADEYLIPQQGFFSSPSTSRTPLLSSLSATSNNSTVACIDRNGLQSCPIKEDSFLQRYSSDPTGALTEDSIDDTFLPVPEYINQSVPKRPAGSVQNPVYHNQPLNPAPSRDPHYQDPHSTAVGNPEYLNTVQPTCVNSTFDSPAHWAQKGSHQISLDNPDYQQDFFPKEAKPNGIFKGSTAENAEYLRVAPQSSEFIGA

[14] = target: T1, Mitogen-activated protein kinase 9; assay: Inhibition of human JNK2alpha2 at 10 uM after 40 mins by [gamma-33ATP] radiometric assay relative to control
Target sequence in this assay (P45984 whole entry, looked up): as the sequence (P45984 whole entry, looked up) above

[15] = system: Epidermal growth factor receptor (Homo sapiens), P00533 [L858R,T790M]; assay: Inhibition of human EGFR L858R/T790M mutant at 10 uM GGMEDIYFEFMGGKKK as substrate measured after 40 mins in presence of [gamma-33P]ATP by radiometric assay; outline: as §3
[16] = target: T5, Discoidin domain-containing receptor 2 (Homo sapiens) (UniProt Q16832); assay: Inhibition of human DDR2 at 10 uM using KKSRGDYMTMQIG as substrate after 40 mins by [gamma-33P]-ATP assay
T5 sequence (whole entry): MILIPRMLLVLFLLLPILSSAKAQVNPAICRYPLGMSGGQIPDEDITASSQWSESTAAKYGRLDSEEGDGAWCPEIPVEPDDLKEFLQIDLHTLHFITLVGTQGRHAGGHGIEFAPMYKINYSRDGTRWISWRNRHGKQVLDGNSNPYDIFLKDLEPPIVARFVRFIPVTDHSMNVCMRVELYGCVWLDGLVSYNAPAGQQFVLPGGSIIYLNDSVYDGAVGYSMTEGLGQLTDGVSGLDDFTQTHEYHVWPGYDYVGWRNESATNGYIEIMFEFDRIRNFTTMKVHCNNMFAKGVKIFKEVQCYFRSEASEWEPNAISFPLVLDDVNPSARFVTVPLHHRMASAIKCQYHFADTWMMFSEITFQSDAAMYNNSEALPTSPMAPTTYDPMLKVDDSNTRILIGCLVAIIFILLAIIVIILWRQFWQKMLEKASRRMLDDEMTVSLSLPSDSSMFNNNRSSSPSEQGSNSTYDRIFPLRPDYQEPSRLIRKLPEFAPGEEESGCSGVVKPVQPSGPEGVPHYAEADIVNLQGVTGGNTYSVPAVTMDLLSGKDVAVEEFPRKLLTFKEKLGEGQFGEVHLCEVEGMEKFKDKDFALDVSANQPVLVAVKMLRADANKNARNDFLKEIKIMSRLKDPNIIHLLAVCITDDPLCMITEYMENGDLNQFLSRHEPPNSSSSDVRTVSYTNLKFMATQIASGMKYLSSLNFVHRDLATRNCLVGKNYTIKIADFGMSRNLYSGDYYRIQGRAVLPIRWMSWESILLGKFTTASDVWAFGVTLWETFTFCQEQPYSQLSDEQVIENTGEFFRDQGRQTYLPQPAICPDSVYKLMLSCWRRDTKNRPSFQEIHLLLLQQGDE
Outline: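 Human DDR2 in 8 mM MOPS pH 7.0, 0.2 mM EDTA, 250 μM peptide, 10 mM MnCl2 plus 10 mM Mg acetate, [γ-33P]-ATP (approx. 500 cpm/pmol). Reaction started with MgATP, run 40 min at room temperature, quenched with 3% phosphoric acid; P30 filtermat capture, phosphoric acid/methanol washes, scintillation counting; activity relative to no-inhibitor control set as 100%.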

[17] = target: T4, Epithelial discoidin domain-containing receptor 1; assay: Inhibition of human DDR1 at 10 uM using KKKSPGEYVNIEFG as substrate after 40 mins by [gamma-33P]-ATP assay; outline: as §2

Row | Structure (SMILES) | inhibition [1] | inhibition [2] | IC50 [3] [µM] | inhibition [4] | inhibition [5] [%] | IC50 [6] [µM] | IC50 [7] [µM] | inhibition [8] | IC50 [9] [µM] | IC50 [10] [µM] | inhibition [11] | inhibition [12] | IC50 [13] [µM] | inhibition [14] | inhibition [15] | inhibition [16] | inhibition [17]
1 | N#Cc1ccc2c(c1)N/C(=C\C(=O)c1cccc3ccccc13)C(=O)N2 | inactive | inactive | > 100 | inactive | 88 | > 10 | > 10 | inactive | 0.19 | > 100 | inactive | inactive | > 10 | inactive | inactive | – | –
2 | COc1cccc(C(=O)/C=C2\Nc3ccccc3NC2=O)c1 | inactive | – | – | inactive | 70 | – | – | inactive | 5.6 | – | inactive | inactive | – | inactive | – | Active | inactive

— ChEMBL document CHEMBL4765361, “Rational modification, synthesis and biological evaluation of 3,4-dihydroquinoxalin-2(1H)-one derivatives as potent and selective c-Jun N-terminal kinase 3 (JNK3) inhibitors” (Eur J Med Chem, 2020)
